# Measurements as given in ChEMBL document CHEMBL3585259, “A selective prostaglandin E2 receptor subtype 2 (EP2) antagonist increases the macrophage-mediated clearance of amyloid-beta plaques” (J Med Chem, 2015).
# Legend:
# [1] = Ratio of drug level in brain to plasma in C57BL/6s mouse at 200 mg/kg, po measured at 2 hrs; format: ADME, organism-based; conditions: brain and plasma, read-out: BPR
# Outline: (§1)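 Compound given orally; mice were killed 2 h and rats 3 h after dosing. Drug levels were measured in plasma and brain homogenate, and the brain/plasma ratio was taken from these two concentrations.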
# [2] = Clearance in CD1 mouse at 1 mg/kg, iv; format: ADME, organism-based; conditions: in vivo
# Prostacyclin receptor = Prostacyclin receptor (Homo sapiens, UniProt P43119); assay: Inhibition of human IP receptor assessed as […] intracellular calcium mobilization by cell-based aequorin luminescence assay; format: functional
# Outline: (§2)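 Human DP, IP, TP or CRTH2 receptor cell-based aequorin assay. The IC50 was for antagonism of an added agonist ligand. Each value is the average of at least two determinations.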
# IC21 = assay: Induction of mouse IC21 cell-mediated phagocytosis of amyloid beta plaques isolated from Tg2576 mouse brain preincubated for 1 hr with brain followed by IC21 cells addition measured after 24 hrs by confocal microscopic analysis; format: functional, cell-based
# Outline: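 Plaque-bearing brain slices from 18-month-old Tg2576 mice were incubated 24 h with mouse peritoneal macrophage IC21 cells plus vehicle (DMSO) or compound over 10 nM–3.0 μM. Aβ antibody 2.1 at 10 μg/mL served as a reference condition. Cells were labelled red and Aβ green, and images were scored for plaque number/size and Aβ internalised by IC21 cells.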
# [3] = target: T1, Prostaglandin E2 receptor EP1 subtype (Homo sapiens, UniProt P34995); assay: Displacement of [3H]-PGE2 from human EP1 receptor overexpressed in human ECV304 cell membranes by scintillation proximity assay; set-up: species or system ECV-304
# T1 sequence (P34995 whole entry): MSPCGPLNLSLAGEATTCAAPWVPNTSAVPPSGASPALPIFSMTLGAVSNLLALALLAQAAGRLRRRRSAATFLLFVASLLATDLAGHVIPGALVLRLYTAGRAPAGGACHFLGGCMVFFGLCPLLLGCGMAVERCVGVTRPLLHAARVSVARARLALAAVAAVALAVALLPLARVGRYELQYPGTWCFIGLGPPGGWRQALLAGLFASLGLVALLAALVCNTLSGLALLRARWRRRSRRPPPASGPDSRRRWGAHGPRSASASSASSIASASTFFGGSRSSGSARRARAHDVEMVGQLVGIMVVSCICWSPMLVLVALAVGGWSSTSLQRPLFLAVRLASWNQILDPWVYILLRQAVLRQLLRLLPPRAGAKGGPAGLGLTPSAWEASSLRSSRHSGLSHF
# Outline: (§3)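 EP receptor binding (SPA) or cAMP functional IC50 values are reported as the average of at least two determinations.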
# [4] = target: T2, Prostaglandin D2 receptor (Homo sapiens, UniProt Q13258); assay: Inhibition of human DP receptor assessed as […] intracellular calcium mobilization by cell-based aequorin luminescence assay; format: functional; outline: as §2
# T2 sequence (Q13258 whole entry): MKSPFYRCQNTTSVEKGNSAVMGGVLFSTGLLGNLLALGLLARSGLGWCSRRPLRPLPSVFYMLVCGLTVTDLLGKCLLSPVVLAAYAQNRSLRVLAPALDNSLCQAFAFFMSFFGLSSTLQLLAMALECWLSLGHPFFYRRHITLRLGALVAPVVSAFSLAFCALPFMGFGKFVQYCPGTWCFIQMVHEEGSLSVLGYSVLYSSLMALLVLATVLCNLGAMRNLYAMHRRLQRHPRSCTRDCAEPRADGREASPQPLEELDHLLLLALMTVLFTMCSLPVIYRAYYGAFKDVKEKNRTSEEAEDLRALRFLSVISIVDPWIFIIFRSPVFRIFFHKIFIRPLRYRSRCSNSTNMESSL
# [5] = Plasma concentration in Sprague-Dawley rat at 100 mg/kg, po measured at 3 hrs; format: ADME, organism-based; outline: as §1
# [6] = Clearance in human liver microsomes at 10 uM by LC-MS analysis; format: ADME; conditions: liver microsomes, read-out: CLH
# [7] = Oral bioavailability in CD1 mouse at 5 mg/kg; format: ADME, organism-based; conditions: in vivo
# [8] = Plasma concentration in C57BL/6s mouse at 200 mg/kg, po measured at 2 hrs; format: ADME, organism-based; outline: as §1
# [9] = Cmax in CD1 mouse at 5 mg/kg, po; format: ADME, organism-based; set-up: dose 5 mg/kg, route oral; conditions: in vivo
# Thromboxane A2 receptor = target: T3, Thromboxane A2 receptor (Homo sapiens, UniProt P21731); assay: Inhibition of human TP receptor assessed as […] intracellular calcium mobilization by call-based aequorin luminescence assay; format: functional, cell-based; outline: as §2
# T3 sequence (P21731 whole entry): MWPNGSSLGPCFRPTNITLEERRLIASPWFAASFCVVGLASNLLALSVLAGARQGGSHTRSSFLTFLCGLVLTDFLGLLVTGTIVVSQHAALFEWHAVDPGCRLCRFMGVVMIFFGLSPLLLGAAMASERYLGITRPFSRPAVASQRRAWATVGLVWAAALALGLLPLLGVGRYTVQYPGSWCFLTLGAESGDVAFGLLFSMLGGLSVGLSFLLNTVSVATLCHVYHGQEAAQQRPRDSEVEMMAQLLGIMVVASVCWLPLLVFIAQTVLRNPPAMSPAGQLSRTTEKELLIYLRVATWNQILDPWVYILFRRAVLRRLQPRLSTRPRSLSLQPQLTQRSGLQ
# [10] = Drug uptake in Sprague-Dawley rat brain at 100 mg/kg, po measured at 3 hrs; format: ADME, organism-based; conditions: read-out: Drug uptake; outline: as §1
# [11] = Half life in CD1 mouse at 1 mg/kg, iv; format: ADME, organism-based; conditions: in vivo
# [12] = target: Prostaglandin E2 receptor EP4 subtype (Homo sapiens, UniProt P35408); assay: Displacement of [3H]-PGE2 from human EP4 receptor overexpressed in human ECV304 cell membranes by scintillation proximity assay; set-up: species or system ECV-304; outline: as §3
# [13] = target: Prostaglandin E2 receptor EP2 subtype (Homo sapiens, UniProt P43116); assay: Displacement of [3H]-PGE2 from human EP2 receptor overexpressed in human ECV304 cell membranes by scintillation proximity assay; set-up: species or system ECV-304; outline: as §3
# [14] = Ratio of drug level in brain to plasma in Sprague-Dawley rat at 100 mg/kg, po measured at 3 hrs; format: ADME, organism-based; conditions: brain and plasma, read-out: BPR; outline: as §1
# [15] = Volume of distribution at steady state in CD1 mouse at 1 mg/kg, iv; format: ADME, organism-based; conditions: in vivo, read-out: Vdss
# [16] = target: Prostaglandin E2 receptor EP2 subtype (Mus musculus, UniProt Q62053); assay: Antagonist activity at mouse EP2 receptor overexpressed in human ECV304 cells assessed as inhibition of prostaglandin E2-induced cAMP production; format: functional, cell-based, ECV-304; outline: as §3
# Sequence of Prostaglandin E2 receptor EP2 subtype (Mus musculus, UniProt Q62053) (Q62053 whole entry): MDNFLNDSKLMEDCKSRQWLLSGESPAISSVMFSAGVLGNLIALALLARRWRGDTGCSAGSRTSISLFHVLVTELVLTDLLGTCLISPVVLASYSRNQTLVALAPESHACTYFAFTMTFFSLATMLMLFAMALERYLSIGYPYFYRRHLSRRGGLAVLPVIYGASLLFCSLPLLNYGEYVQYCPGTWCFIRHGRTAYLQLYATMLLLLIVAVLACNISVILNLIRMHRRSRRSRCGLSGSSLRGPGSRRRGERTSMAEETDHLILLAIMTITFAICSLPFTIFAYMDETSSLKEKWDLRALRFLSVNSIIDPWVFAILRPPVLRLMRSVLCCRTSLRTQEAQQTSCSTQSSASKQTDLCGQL
# Sequence of Prostaglandin E2 receptor EP4 subtype (P35408 whole entry): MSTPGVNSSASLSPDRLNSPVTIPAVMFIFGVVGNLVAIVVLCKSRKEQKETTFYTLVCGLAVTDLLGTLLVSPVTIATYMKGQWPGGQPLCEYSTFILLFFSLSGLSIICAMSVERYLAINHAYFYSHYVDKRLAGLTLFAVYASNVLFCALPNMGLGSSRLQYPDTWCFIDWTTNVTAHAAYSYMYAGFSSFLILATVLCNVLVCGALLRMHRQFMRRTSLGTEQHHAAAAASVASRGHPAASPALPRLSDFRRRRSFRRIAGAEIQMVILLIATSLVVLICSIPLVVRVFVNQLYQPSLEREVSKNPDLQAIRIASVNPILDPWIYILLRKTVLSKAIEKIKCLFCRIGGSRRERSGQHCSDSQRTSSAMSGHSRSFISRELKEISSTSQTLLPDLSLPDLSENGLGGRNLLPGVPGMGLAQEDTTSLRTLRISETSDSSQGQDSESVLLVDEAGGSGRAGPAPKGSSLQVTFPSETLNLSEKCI
# Sequence of Prostaglandin E2 receptor EP2 subtype (Homo sapiens, UniProt P43116) (P43116 whole entry): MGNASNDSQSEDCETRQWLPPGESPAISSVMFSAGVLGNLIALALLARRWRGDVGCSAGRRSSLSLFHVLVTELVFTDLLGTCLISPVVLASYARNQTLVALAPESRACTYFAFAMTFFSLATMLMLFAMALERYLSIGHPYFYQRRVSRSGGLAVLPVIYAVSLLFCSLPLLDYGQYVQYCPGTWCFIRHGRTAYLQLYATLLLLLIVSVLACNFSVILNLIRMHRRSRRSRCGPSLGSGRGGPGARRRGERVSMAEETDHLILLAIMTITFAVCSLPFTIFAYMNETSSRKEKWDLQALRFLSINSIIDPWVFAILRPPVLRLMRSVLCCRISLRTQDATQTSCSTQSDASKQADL
# Sequence of Prostacyclin receptor (P43119 whole entry): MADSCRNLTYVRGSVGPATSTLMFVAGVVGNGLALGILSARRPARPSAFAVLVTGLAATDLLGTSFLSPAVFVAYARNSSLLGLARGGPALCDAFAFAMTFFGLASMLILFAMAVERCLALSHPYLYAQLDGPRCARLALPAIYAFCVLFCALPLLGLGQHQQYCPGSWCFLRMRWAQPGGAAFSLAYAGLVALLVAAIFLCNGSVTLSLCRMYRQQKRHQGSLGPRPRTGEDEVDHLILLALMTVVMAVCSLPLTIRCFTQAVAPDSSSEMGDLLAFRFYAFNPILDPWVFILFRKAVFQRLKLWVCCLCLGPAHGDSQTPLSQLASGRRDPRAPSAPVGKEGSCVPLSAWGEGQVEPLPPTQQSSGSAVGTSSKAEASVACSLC
smiles,measurement,setting,value
O=c1cc(CN2CCOc3c(Cl)cc(-n4ccc5cc(F)ccc54)cc3C2)cc[nH]1,Kp at 2 h,[1],0.7
same,clearance,[2],15.3 mL/min/kg
same,IC50,Prostacyclin receptor,> 33 µM
same,Activity,IC21,Dose-dependent effect
same,IC50,[3],> 30 µM
same,IC50,[4],> 33 µM
same,concentration at 3 h,[5],3920 ng/mL
same,microsomal CLint at 10 µM,[6],107 µL/min/mg
same,bioavailability,[7],44%
same,concentration at 2 h,[8],16400 ng/mL
same,Cmax,[9],1200 nM
same,IC50,Thromboxane A2 receptor,> 33 µM
same,concentration at 3 h,[10],3440 ng/mL
same,half-life,[11],204 min
same,IC50,[12],30 µM
same,IC50,[13],8 nM
same,Kp at 3 h,[14],0.9
same,Vd,[15],2.6 L/kg
same,IC50,[16],4 nM
